According to ChEMBL document CHEMBL1147557, “Glycosyltransferase activity can be selectively modulated by chemical modifications of acceptor substrates” (Bioorg Med Chem Lett, 2004):
Values belong to the molecule of their own block, whether it stands above or below them. Calls of active or inactive are those of the source. The rule behind the calls is not given here.

Columns and labels:
[1] = system: Alpha-(1,3)-fucosyltransferase 6 (Homo sapiens); test: Kinetic parameter of […] by fucosyltransferase 6 alpha 1,3
[2] = target: T1, Beta-galactoside alpha-2,6-sialyltransferase 1 (Rattus norvegicus) (UniProt P13721); test: (§1) Kinetic parameter of sialylation by alpha-2,6-sialyltransferase
T1 sequence (whole entry): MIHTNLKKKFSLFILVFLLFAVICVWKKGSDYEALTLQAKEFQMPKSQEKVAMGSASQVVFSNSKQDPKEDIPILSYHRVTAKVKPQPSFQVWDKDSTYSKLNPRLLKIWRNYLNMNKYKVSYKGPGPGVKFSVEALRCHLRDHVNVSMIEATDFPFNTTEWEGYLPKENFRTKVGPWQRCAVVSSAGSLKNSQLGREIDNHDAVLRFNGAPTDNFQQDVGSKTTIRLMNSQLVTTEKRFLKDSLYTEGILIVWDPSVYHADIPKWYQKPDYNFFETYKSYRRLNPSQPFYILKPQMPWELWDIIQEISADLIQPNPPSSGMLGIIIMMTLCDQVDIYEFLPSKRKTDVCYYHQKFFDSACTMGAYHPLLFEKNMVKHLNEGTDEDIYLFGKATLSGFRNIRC
Method in brief: (§2)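 Rat liver recombinant α-2,6-sialyltransferase transferring CMP-[14C]-Neu5Ac to LacNAc-based acceptors. Apparent kinetic parameters (Km, Vmax) were determined by previously reported assays. Vmax is expressed relative to unmodified LacNAc, which is set at 1.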

[3] = system: Alpha-(1,3)-fucosyltransferase 6 (Homo sapiens); test: Kinetic parameter of […] of compound by fucosyltransferase 6 alpha 1,3; Not active
[4] = substrate: CO[C@@H]1O[C@@H](COS(C)(=O)=O)[C@@H](O[C@@H]2O[C@@H](CO)[C@H](O)[C@H](O)[C@@H]2O)[C@H](O)[C@@H]1NC(C)=O; test: (§3) Apparent kinetic parameter of sialylation by alpha-2,6-sialyltransferase; conditions: Rattus norvegicus
Method in brief: as §2

[5] = substrate: CO[C@@H]1O[C@@H](C(N)=O)[C@@H](O[C@@H]2O[C@@H](CO)[C@H](O)[C@H](O)[C@@H]2O)[C@H](O)[C@@H]1NC(C)=O; test: as §3; conditions: Rattus norvegicus
Method in brief: as §2

[6] = substrate: CO[C@@H]1O[C@@H](CO)[C@@H](O[C@@H]2O[C@@H](CO)[C@H](O)[C@H](O)[C@@H]2O)[C@H](O)[C@@H]1NC(C)=O; test: as §3; conditions: Rattus norvegicus
Method in brief: as §2

[7] = substrate: COC[C@@H]1O[C@@H](OC)[C@@H](NC(C)=O)[C@@H](O)[C@@H]1O[C@@H]1O[C@@H](CO)[C@H](O)[C@H](O)[C@@H]1OC; test: as §3; conditions: Rattus norvegicus
Method in brief: as §2

[8] = substrate: CO[C@@H]1O[C@@H](CN)[C@@H](O[C@@H]2O[C@@H](CO)[C@H](O)[C@H](O)[C@@H]2O)[C@H](O)[C@@H]1NC(C)=O; test: as §3; conditions: Rattus norvegicus
Method in brief: as §2

[9] = substrate: COC[C@@H]1O[C@@H](OC)[C@@H](NC(C)=O)[C@@H](O)[C@@H]1O[C@@H]1O[C@@H](CO)[C@H](O)[C@H](O)[C@@H]1O; test: as §3; conditions: Rattus norvegicus
Method in brief: as §2

[10] = substrate: CNC(=O)[C@@H]1O[C@@H](OC)[C@@H](NC(C)=O)[C@@H](O)[C@@H]1O[C@@H]1O[C@@H](CO)[C@H](O)[C@H](O)C1O; test: as §3; conditions: Rattus norvegicus
Method in brief: as §2

[11] = substrate: CO[C@@H]1O[C@@H](CNS(C)(=O)=O)[C@@H](O[C@@H]2O[C@@H](CO)[C@H](O)[C@H](O)[C@@H]2O)[C@H](O)[C@@H]1NC(C)=O; test: as §3; conditions: Rattus norvegicus
Method in brief: as §2

[12] = substrate: CO[C@@H]1O[C@@H](CNC(C)=O)[C@@H](O[C@@H]2O[C@@H](CO)[C@H](O)[C@H](O)[C@@H]2O)[C@H](O)[C@@H]1NC(C)=O; test: as §3; conditions: Rattus norvegicus
Method in brief: as §2

[13] = substrate: CO[C@@H]1O[C@@H](CO)[C@@H](O[C@@H]2O[C@@H](CO)[C@H](O)[C@H](O)[C@@H]2OC)[C@H](O)[C@@H]1NC(C)=O; test: as §3; conditions: Rattus norvegicus
Method in brief: as §2

[14] = substrate: CO[C@@H]1O[C@@H](CNC=O)[C@@H](O[C@@H]2O[C@@H](CO)[C@H](O)[C@H](O)[C@@H]2O)[C@H](O)[C@@H]1NC(C)=O; test: as §3; conditions: Rattus norvegicus
Method in brief: as §2

[15] = substrate: CO[C@@H]1O[C@@H](CNC=O)[C@@H](O[C@@H]2O[C@@H](CO)[C@H](O)[C@H](O)[C@@H]2OC)[C@H](O)[C@@H]1NC(C)=O; test: as §3; conditions: Rattus norvegicus
Method in brief: as §2

[16] = substrate: CO[C@@H]1O[C@@H](COS(C)(=O)=O)[C@@H](O[C@@H]2O[C@@H](CO)[C@H](O)[C@H](O)[C@@H]2O)[C@H](O)[C@@H]1NC(C)=O; test: as §1; conditions: Rattus norvegicus
Method in brief: as §2

[17] = substrate: CO[C@@H]1O[C@@H](C(N)=O)[C@@H](O[C@@H]2O[C@@H](CO)[C@H](O)[C@H](O)[C@@H]2O)[C@H](O)[C@@H]1NC(C)=O; test: as §1; conditions: Rattus norvegicus
Method in brief: as §2

[18] = substrate: CO[C@@H]1O[C@@H](CO)[C@@H](O[C@@H]2O[C@@H](CO)[C@H](O)[C@H](O)[C@@H]2O)[C@H](O)[C@@H]1NC(C)=O; test: as §1; conditions: Rattus norvegicus
Method in brief: as §2

[19] = substrate: COC[C@@H]1O[C@@H](OC)[C@@H](NC(C)=O)[C@@H](O)[C@@H]1O[C@@H]1O[C@@H](CO)[C@H](O)[C@H](O)[C@@H]1OC; test: as §1; conditions: Rattus norvegicus
Method in brief: as §2

[20] = substrate: CO[C@@H]1O[C@@H](CN)[C@@H](O[C@@H]2O[C@@H](CO)[C@H](O)[C@H](O)[C@@H]2O)[C@H](O)[C@@H]1NC(C)=O; test: as §1; conditions: Rattus norvegicus
Method in brief: as §2

[21] = substrate: COC[C@@H]1O[C@@H](OC)[C@@H](NC(C)=O)[C@@H](O)[C@@H]1O[C@@H]1O[C@@H](CO)[C@H](O)[C@H](O)[C@@H]1O; test: as §1; conditions: Rattus norvegicus
Method in brief: as §2

[22] = substrate: CNC(=O)[C@@H]1O[C@@H](OC)[C@@H](NC(C)=O)[C@@H](O)[C@@H]1O[C@@H]1O[C@@H](CO)[C@H](O)[C@H](O)C1O; test: as §1; conditions: Rattus norvegicus
Method in brief: as §2

[23] = substrate: CO[C@@H]1O[C@@H](CNS(C)(=O)=O)[C@@H](O[C@@H]2O[C@@H](CO)[C@H](O)[C@H](O)[C@@H]2O)[C@H](O)[C@@H]1NC(C)=O; test: as §1; conditions: Rattus norvegicus
Method in brief: as §2

[24] = substrate: CO[C@@H]1O[C@@H](CNC(C)=O)[C@@H](O[C@@H]2O[C@@H](CO)[C@H](O)[C@H](O)[C@@H]2O)[C@H](O)[C@@H]1NC(C)=O; test: as §1; conditions: Rattus norvegicus
Method in brief: as §2

[25] = substrate: CO[C@@H]1O[C@@H](CO)[C@@H](O[C@@H]2O[C@@H](CO)[C@H](O)[C@H](O)[C@@H]2OC)[C@H](O)[C@@H]1NC(C)=O; test: as §1; conditions: Rattus norvegicus
Method in brief: as §2

[26] = substrate: CO[C@@H]1O[C@@H](CNC=O)[C@@H](O[C@@H]2O[C@@H](CO)[C@H](O)[C@H](O)[C@@H]2O)[C@H](O)[C@@H]1NC(C)=O; test: as §1; conditions: Rattus norvegicus
Method in brief: as §2

[27] = substrate: CO[C@@H]1O[C@@H](CNC=O)[C@@H](O[C@@H]2O[C@@H](CO)[C@H](O)[C@H](O)[C@@H]2OC)[C@H](O)[C@@H]1NC(C)=O; test: as §1; conditions: Rattus norvegicus
Method in brief: as §2

Vmax / Km [1]: 9.3
Vmax / Km [2]: 0.3
Molecule: CO[C@@H]1O[C@@H](CNC=O)[C@@H](O[C@@H]2O[C@@H](CO)[C@H](O)[C@H](O)[C@@H]2OC)[C@H](O)[C@@H]1NC(C)=O

Vmax / Km [1]: 8.7
Vmax / Km [2]: 0.9
Molecule: CO[C@@H]1O[C@@H](CNS(C)(=O)=O)[C@@H](O[C@@H]2O[C@@H](CO)[C@H](O)[C@H](O)[C@@H]2O)[C@H](O)[C@@H]1NC(C)=O

Vmax / Km [1]: 4.5
Vmax / Km [2]: 0.2
Molecule: COC[C@@H]1O[C@@H](OC)[C@@H](NC(C)=O)[C@@H](O)[C@@H]1O[C@@H]1O[C@@H](CO)[C@H](O)[C@H](O)[C@@H]1O

Vmax / Km [1]: 1.5
Vmax / Km [2]: 0.08
Molecule: CO[C@@H]1O[C@@H](CN)[C@@H](O[C@@H]2O[C@@H](CO)[C@H](O)[C@H](O)[C@@H]2O)[C@H](O)[C@@H]1NC(C)=O

Vmax / Km [1]: 0.4
Vmax / Km [2]: 0.08
Molecule: CNC(=O)[C@@H]1O[C@@H](OC)[C@@H](NC(C)=O)[C@@H](O)[C@@H]1O[C@@H]1O[C@@H](CO)[C@H](O)[C@H](O)C1O (some centres undefined)

Vmax / Km [1]: 1.2
Vmax / Km [2]: 0.2
Molecule: COC(=O)[C@@H]1O[C@@H](OC)[C@@H](NC(C)=O)[C@@H](O)[C@@H]1O[C@@H]1O[C@@H](CO)[C@H](O)[C@H](O)[C@@H]1O

Vmax / Km [1]: 3.1
Vmax / Km [2]: 0.2
Molecule: CO[C@@H]1O[C@@H](CO)[C@@H](O[C@@H]2O[C@@H](CO)[C@H](O)[C@H](O)[C@@H]2OC)[C@H](O)[C@@H]1NC(C)=O

Vmax / Km [1]: 7.3
Vmax / Km [2]: 1.5
Molecule: CO[C@@H]1O[C@@H](CNC=O)[C@@H](O[C@@H]2O[C@@H](CO)[C@H](O)[C@H](O)[C@@H]2O)[C@H](O)[C@@H]1NC(C)=O

Vmax / Km [1]: 6.7
Vmax / Km [2]: 0.04
Molecule: COC[C@@H]1O[C@@H](OC)[C@@H](NC(C)=O)[C@@H](O)[C@@H]1O[C@@H]1O[C@@H](CO)[C@H](O)[C@H](O)[C@@H]1OC

Vmax / Km [1]: 3.6
Vmax / Km [2]: 1.3
Molecule: CO[C@@H]1O[C@@H](COS(C)(=O)=O)[C@@H](O[C@@H]2O[C@@H](CO)[C@H](O)[C@H](O)[C@@H]2O)[C@H](O)[C@@H]1NC(C)=O

Vmax / Km [2]: 0.6
Molecule: CO[C@@H]1O[C@@H](CO)[C@@H](O[C@@H]2O[C@@H](CO)[C@H](O)[C@H](O)[C@@H]2O)[C@H](O)[C@@H]1NC(C)=O

Vmax / Km [1]: 6.8
Vmax / Km [2]: 0.4
Molecule: CO[C@@H]1O[C@@H](CNC(C)=O)[C@@H](O[C@@H]2O[C@@H](CO)[C@H](O)[C@H](O)[C@@H]2O)[C@H](O)[C@@H]1NC(C)=O

Vmax / Km [3]: inactive
Vmax / Km [2]: 0.02
Molecule: CO[C@@H]1O[C@@H](C(N)=O)[C@@H](O[C@@H]2O[C@@H](CO)[C@H](O)[C@H](O)[C@@H]2O)[C@H](O)[C@@H]1NC(C)=O

B1: Beta-galactoside alpha-2,6-sialyltransferase 1 (Rattus norvegicus), P13721 (protein)
chain: T1 sequence (whole entry)
Km [4]: 700 µM
Km [5]: > 10000 µM
Km [6]: 1700 µM
Km [7]: 11200 µM
Km [8]: 5800 µM
Km [9]: 4300 µM
Km [10]: 2400 µM
Km [11]: 800 µM
Km [12]: 1400 µM
Km [13]: 4100 µM
Km [14]: 1100 µM
Km [15]: 3100 µM
Vmax [16]: 0.9
Vmax [17]: < 0.2
Vmax [18]: 1
Vmax [19]: 0.5
Vmax [20]: 0.5
Vmax [21]: 0.8
Vmax [22]: 0.2
Vmax [23]: 0.7
Vmax [24]: 0.6
Vmax [25]: 0.8
Vmax [26]: 1.6
Vmax [27]: 1
